# Source: PubChem BioAssay (several laboratories)
# Rows were chosen to be rich in hits. Some 1.9% of all compounds tested hit in one or more screens of this group.
# RAM network inh – inhibitors of the yeast RAM network; AID 868; S. cerevisiae dse1pr::URA3 reporter, 5-FOA growth OD615, 2 d; analog-sensitive cbk1-as2 kinase mutant strain; 190,000 tested, 1.8% active; inhibition, % at 50 µM;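 active means inhibition above a set limit, 3 SD over mean compound inhibition, cut at about 8.4% in these data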;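 further: 0% = DMSO-only wells with no growth and 100% = 10 µM 1-NA-PP1 full growth; inhibition rescues growth on 5-FOA so higher OD means more RAM inhibition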
# p47phox inh – inhibitors of human p47phox binding; inhibition, % at 24.7 µM; 220,000 tested, 0.53% active; p47phox/p22phox peptide binding, fluorescence polarization, 2 h; P14598; AID 1274;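 active means inhibition above about 30%, limit read from the data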;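 further: 0% = p47phox with labelled peptide and 100% = labelled peptide alone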
# pCIP destab – lowers stability of the mouse p/CIP coactivator protein; Q05BA5; F442A p/CIP-EGFP cells, EGFP fluorescence, 16 h; decrease of EGFP signal, % at 10 µM; 290,000 tested, 0.01% active; AID 1984;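 active means EGFP signal decrease of at least 30% at 10 µM or well 3 SD below plate mean, unless failing retest; inactive means the rest, including hits failing retest or dose response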
# Target sequence (Q05BA5 1-1403): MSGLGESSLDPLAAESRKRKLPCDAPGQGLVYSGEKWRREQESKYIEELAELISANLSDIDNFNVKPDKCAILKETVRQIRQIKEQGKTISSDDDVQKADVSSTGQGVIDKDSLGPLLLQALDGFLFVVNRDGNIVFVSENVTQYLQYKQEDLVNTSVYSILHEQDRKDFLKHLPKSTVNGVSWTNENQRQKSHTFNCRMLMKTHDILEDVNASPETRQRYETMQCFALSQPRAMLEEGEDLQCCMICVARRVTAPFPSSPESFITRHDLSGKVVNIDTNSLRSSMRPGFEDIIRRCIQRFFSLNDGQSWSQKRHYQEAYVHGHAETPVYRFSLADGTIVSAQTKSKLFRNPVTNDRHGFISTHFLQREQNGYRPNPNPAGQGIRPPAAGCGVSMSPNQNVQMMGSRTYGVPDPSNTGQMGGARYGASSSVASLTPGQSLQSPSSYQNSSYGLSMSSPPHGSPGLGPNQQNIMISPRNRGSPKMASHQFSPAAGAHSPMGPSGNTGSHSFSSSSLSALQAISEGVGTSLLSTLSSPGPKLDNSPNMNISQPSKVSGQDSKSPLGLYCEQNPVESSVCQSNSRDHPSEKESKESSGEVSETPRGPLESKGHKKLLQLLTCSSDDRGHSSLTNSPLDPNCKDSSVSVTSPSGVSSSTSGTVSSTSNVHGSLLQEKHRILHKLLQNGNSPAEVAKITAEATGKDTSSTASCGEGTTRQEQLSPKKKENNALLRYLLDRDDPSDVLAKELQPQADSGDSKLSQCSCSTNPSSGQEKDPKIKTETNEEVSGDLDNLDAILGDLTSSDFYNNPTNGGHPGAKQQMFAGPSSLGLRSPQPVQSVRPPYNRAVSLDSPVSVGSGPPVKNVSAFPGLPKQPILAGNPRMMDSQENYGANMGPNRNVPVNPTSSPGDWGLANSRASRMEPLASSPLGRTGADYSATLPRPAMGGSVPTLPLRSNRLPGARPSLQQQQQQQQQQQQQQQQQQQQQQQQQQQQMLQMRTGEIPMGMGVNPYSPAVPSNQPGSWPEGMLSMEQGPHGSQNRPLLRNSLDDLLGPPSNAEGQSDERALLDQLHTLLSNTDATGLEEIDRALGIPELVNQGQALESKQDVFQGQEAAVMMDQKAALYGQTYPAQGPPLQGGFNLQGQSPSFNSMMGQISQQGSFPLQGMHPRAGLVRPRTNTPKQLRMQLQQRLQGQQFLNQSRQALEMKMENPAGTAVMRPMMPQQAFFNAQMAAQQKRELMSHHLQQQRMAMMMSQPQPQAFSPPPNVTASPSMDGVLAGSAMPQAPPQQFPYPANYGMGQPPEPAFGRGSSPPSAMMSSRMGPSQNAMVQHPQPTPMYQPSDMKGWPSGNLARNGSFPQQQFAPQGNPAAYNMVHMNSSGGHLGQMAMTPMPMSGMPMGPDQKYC
# Dynein transport – blocks dynein driven cargo transport along microtubules. 3617.4 mouse cells, GR-EGFP nuclear translocation imaging; test concentration mostly 20 µM; stimulated with dexamethasone, 1 µM; stronger effect = lower value. AID 1381. 220,000 tested, 0.47% active. z-score, hits read low;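 active means plate z-score of nuclear minus cytoplasmic receptor signal below a set negative limit, without overly bright fluorescence or cell loss, cut at about -3.5 in these data, passing the limit was not always enough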;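 further: z-score of nuclear minus cytoplasmic ring GR-EGFP intensity difference per well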
#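 medium = tetracycline-free induction medium containing charcoal-stripped FBS | also added = 1.0 µM final dexamethasone stimulus | schedule = 48 h induction, 1 h compound, 30 min dex at 37 °C | technique = fixed, Hoechst-stained cells imaged at 10x for EGFP | measure = GR-EGFP nuclear translocation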
# An asterisk follows results filed as active; x = not tested or not shown.
SMILES,RAM network inh,p47phox inh,pCIP destab,Dynein transport
CC(Sc1nc(-c2ccccc2)cc(C(F)(F)F)n1)C(=O)Nc1sc2c(c1C#N)CCC2 (stereo not drawn),10.0*,17.2,-5.4,-0.95
Cc1cc(C)c2[nH]c(C(=O)Nc3ccc(F)cc3Br)cc2c1,x,x,1.9,x
CCOc1ccc(N(C(C)C(=O)N2CCOCC2)S(C)(=O)=O)cc1 (stereo not drawn),x,x,-9.0,x
COc1ccc(C)cc1NC(=O)C(OC(=O)c1cc(C)oc1C)c1ccccc1 (stereo not drawn),11.3*,-12.1,-6.9,-0.407
CCc1nc(-c2ccc(-c3ccc(OC)cc3)nc2OC)no1,1.6,-20.6,6.4,1.39
CCc1ccc(N(C(=O)c2snc(C(N)=O)c2N)C(C(=O)NC2CCCC2)c2ccncc2)cc1 (stereo not drawn),x,x,-3.7,x
Cc1cc(C)c(C(=O)Nn2c(C)nc3ccccc3c2=O)cc1C,x,x,-4.8,x
O=c1[nH][nH]c2c(N=Cc3ccccc3O)ccc(F)c12,x,133.9*,4.2,0.416
O=C(Nc1ccccc1C(=O)O)c1ccc(Br)c(S(=O)(=O)NCc2ccccc2)c1,10.7*,-1.2,-7.0,0.0844
Cc1cccc(-c2oc3ccc(-c4ccc5c(c4)OCO5)cc3c2C(=O)OCc2ccc(O)cc2)c1,x,x,-24.2,x
O=C(NCc1ccccn1)C(=O)C1C(=O)Nc2ccccc21 (stereo not drawn),-1.4,38.6*,-1.0,-0.606
CC1(C)CC(NCCN2CCN(C3=CC(=C(C#N)C#N)CC(C)(C)C3)CC2)=CC(=C(C#N)C#N)C1,0.5,-35.0,-2.4,0.446
Cc1ccc(/C(O)=C2\C(=O)C(=O)N(C)C2c2ccc(F)cc2)cc1 (stereo not drawn),x,x,5.5,x
CCCOc1ccc(/C=N/Nc2cccc([N+](=O)[O-])c2)c(O)c1,8.9*,-1.5,-8.4,-0.242
COc1cc(/C=C/C(=O)OCC(=O)NC2CC2)cc(S(=O)(=O)N2CCc3ccccc32)c1OC,0.4,-11.2,-8.1,-1.45
Cc1cc(NC(=O)COc2ccc(Cl)cc2Cl)n(-c2ccccc2)n1,8.6*,8.6,-4.5,0.627
Cc1ccccc1Cc1c(C)nc2c(C(=O)NCc3ccco3)cnn2c1C,10.4*,-16.6,9.0,-1.89
COCCn1cnc2c1c(=O)n(Cc1ccc(C#N)cc1)c(=O)n2Cc1ccccc1,x,x,0.5,x
Cc1ccc2c(c1)N(C(=O)CCC(=O)NCc1cccnc1)CC(C)O2 (stereo not drawn),x,x,5.0,x
COc1cccc(N(C(=O)c2snc(C(N)=O)c2N)C(C(=O)NCC2CCCO2)c2cccs2)c1 (stereo not drawn),x,x,7.4,x
O=C(COC(=O)CC(c1ccccc1)c1ccccc1)Nc1cccc(F)c1,1.9,-12.1,-7.5,0.221
Cc1cccc(-n2c(SCc3ccc([N+](=O)[O-])cc3)nnc2-c2c[nH]c3ccccc23)c1,2.8,-12.0,-0.1,1.3
O=C(/C=C/c1ccccc1)c1ccc2c(c1)OCO2,x,-13.4,-2.1,-0.622
CCOc1ccc(-n2c(=S)sc3c(=O)[nH]c(SCC(=O)NCC4CCCO4)nc32)cc1 (stereo not drawn),8.7*,-10.8,0.8,-0.767
CCN1CCN(Cc2ccc(NC(=O)c3ccc(C)c(NC(=O)C(=O)c4c[nH]c5ccccc45)c3)cc2C(F)(F)F)CC1,x,59.0*,-6.9,-0.182
SMILES,RAM network inh,p47phox inh,pCIP destab,Dynein transport
COc1ccc(NC(=O)Cc2ccc(Cl)c(Cl)c2)cn1,3.4,-6.2,-1.0,-0.585
CC1=C(C(=O)Nc2ccccc2C(=O)NCCCOC(C)C)SCCO1,x,x,2.5,x
CCNC(=S)N/N=C/c1cccc(/C=N/NC(=S)NCC)c1,10.0*,-17.8,-14.7,0.497
Cc1cnc(=O)[nH]c1SCc1cccc([N+](=O)[O-])c1,x,x,-0.8,x
CCOc1ccc(N(C)S(=O)(=O)c2ccc3[nH]cc(C(=O)NCC4CCCO4)c(=O)c3c2)cc1 (stereo not drawn),10.6*,-10.7,0.5,5.29
Cc1ccc(OCC(=O)NC2=NCCS2)cc1,-0.4,46.7*,-10.9,-1.45
CC(Sc1nc(-c2ccccc2)cc(C(F)(F)F)n1)C(=O)Nc1sc2c(c1C(N)=O)CCC2 (stereo not drawn),0.8,-17.8,-2.5,-0.0515
O=C(NC(C(=O)N/N=C/c1cc([N+](=O)[O-])ccc1O)c1n[nH]c(=O)c2ccccc12)c1ccccc1 (stereo not drawn),x,x,-3.2,x
C=CCN(Cc1ccc(OC)c(OC)c1)C(=O)c1cc2cc(F)ccc2[nH]1,x,x,6.3,x
O=C(Nc1ccc(C(F)(F)F)cc1)C1CCN(S(=O)(=O)c2ccc(N3CCCC3=O)cc2)CC1,x,x,-26.6,x
CC(Oc1ccc2c(-c3ccccc3)cc(=O)oc2c1)C(=O)NCCCn1ccnc1 (stereo not drawn),x,x,-3.4,x
CCN(CC)CCNC(=O)c1ccc(NC(=O)c2cn(-c3ccccc3)nc2-c2cccs2)cc1,0.5,-21.9,-10.1,-7.29*
COc1ccc(-c2nc3ccccc3c(=O)n2CCCn2ccnc2)cc1,1.1,-0.6,-22.0,-1.35
CCc1ccc(-c2csc(NC(=O)C3CCCO3)c2C(=O)OC(C)C)cc1 (stereo not drawn),10.1*,-35.4,-2.2,-0.321
O=C(Nc1ccc(S(=O)(=O)Nc2ncccn2)cc1)c1cnc(Cl)c(Cl)c1,10.7*,-33.9,10.2,0.262
O=C(/C=C/c1cccc([N+](=O)[O-])c1)NCCSCc1c(Cl)cccc1Cl,9.7*,-7.7,-4.4,-0.0596
Cc1ccc(-c2nn(-c3ccccc3)cc2C(=O)Nc2ccc(C(=O)O)cc2)cc1,9.6*,-6.5,-8.9,-0.654
Cc1cccc(NC(=O)c2ccc(S(=O)(=O)N3CCC(C)CC3)cc2)n1,x,x,-11.3,x
O=C(COc1ccc(Cl)cc1Cl)Nc1ccc(CN2CCCCC2)cc1,1.6,38.2*,2.3,0.991
Cc1nn(C)cc1S(=O)(=O)N1CCCCC1C (stereo not drawn),x,x,24.3,x
O=c1c2ccccc2sn1-c1cc(S(=O)(=O)N2CCOCC2)ccc1N1CCCC1,2.7,57.6*,-4.6,-1.07
O=C(c1ccc(Cl)c(Cl)c1)N1CCC(=O)N(C(COCc2cccc(C(F)(F)F)c2)Cc2ccccc2)CC1 (stereo not drawn),9.0*,-0.5,-25.4,0.194
CCOC(=O)/C(=C\Nc1ccccc1C(F)(F)F)Sc1ncc(C(F)(F)F)cc1Cl,10.0*,-8.5,-7.2,0.162
Cc1cc(OC(C)C(=O)NCCCN2CCOCC2)ccc1Cl (stereo not drawn),x,x,-23.4,x
COc1ccc(NC(=O)CSCc2cc(=O)n3cc(C)sc3n2)cc1,x,x,0.8,x
COc1cccc(-c2ccc(-c3noc(-c4ccccc4F)n3)c(OC)n2)c1,11.0*,-68.9,0.4,0.131
CCOc1ccc2c(c1)-c1c(ssc1=S)C(C)(C)N2C,8.8*,-1.3,0.0,-0.46
O=C(CNC(=S)N(Cc1ccccc1)Cc1cccs1)NCc1ccc(F)cc1,8.8*,-1.4,16.0,1.58
O=C(NCc1ccccc1)C1CCCN1S(=O)(=O)c1cccc2cccnc12 (stereo not drawn),2.6,47.0*,7.0,2.05
